Source: PubChem BioAssay
PGE2 EP2 inh: human EP2 receptor antagonists, primary screen, TR-FRET cAMP, C6 glioma cells | inhibition, % at 25 µM | Prostaglandin E2 receptor EP2 subtype (Homo sapiens), P43116 | 0.52% of 260,000 active | C6 glioma cells expressing human EP2; cells stimulated with saturating PGE2 | AID 1422, 2008;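 active = percent inhibition above 40 after rounding to a whole number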;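 note: rat C6 glioma host cells with rolipram phosphodiesterase inhibitor present; the protocol text gives 20 µM as final concentration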
Target sequence (P43116 whole entry, looked up): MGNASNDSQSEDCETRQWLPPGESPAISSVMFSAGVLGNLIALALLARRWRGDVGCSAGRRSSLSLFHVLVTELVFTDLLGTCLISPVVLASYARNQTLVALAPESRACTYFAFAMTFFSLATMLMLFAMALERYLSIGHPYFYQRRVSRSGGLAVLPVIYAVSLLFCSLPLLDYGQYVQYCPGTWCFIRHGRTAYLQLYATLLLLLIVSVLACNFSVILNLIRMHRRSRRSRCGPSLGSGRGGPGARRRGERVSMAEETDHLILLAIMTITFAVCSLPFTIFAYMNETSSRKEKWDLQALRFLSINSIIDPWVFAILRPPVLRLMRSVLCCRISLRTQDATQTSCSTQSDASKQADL
EP2 modulator: EP2 receptor modulators, cAMP readout, primary screen, cell-based, HTRF cAMP, PGE2 stimulation; Prostaglandin E2 receptor EP2 subtype (Homo sapiens), P43116; EP2-expressing cells, cAMP HTRF FRET, PGE2 co-stimulation; induction, % at 25 µM; 0.83% of 260,000 active; AID 940, 2007;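 active = compounds whose cAMP rise, as percent of the full-agonist control response, exceeds 60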;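 note: rat C6 glioma line stably carrying human EP2 under a CMV promoter; the protocol text gives 20 µM as final concentration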
MC4R ag barr: MC4R agonists recruiting beta-arrestin, primary screen, cell-based, luminescence, agonist arm of biased-ligand search. AID 540308, 2011. U2OS MC4R beta-arrestin complementation; percent of melanotan II response, DMSO zero. activation, % at 8.9 µM. 0.98% of 360,000 active;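 active = activation above a per-plate cutoff, the mean activation of sample wells on that plate plus 3 SD, cut at about 8% in these data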
Target sequence (P32245 whole entry, looked up): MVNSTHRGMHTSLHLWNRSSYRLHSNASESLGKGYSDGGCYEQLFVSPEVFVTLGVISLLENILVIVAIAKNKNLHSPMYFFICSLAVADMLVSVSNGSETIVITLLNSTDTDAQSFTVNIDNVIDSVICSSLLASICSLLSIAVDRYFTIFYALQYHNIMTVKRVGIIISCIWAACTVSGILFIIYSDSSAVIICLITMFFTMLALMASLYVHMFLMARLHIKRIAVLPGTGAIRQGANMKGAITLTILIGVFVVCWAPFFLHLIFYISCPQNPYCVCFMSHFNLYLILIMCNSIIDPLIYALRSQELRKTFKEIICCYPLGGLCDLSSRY
MC4R antag cAMP: MC4R antagonists of cAMP signaling, primary screen, cell-based, TR-FRET, antagonist arm of biased-ligand search; 0.48% of 360,000 active; MC4R-expressing cells, MTII-stimulated cAMP, LANCE TR-FRET; Melanocortin receptor 4 (Homo sapiens), P32245; AID 540295, 2011; inhibition, % at 6.5 µM;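 active = inhibition above its plate's cutoff, the mean of tested wells on that plate plus 3 SD, cut at about 29% in these data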
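Assay system: human MC4R-expressing U2OS cells; reagent: Melanotan II stimulation of cells; dosing: 6.5 µM single dose; timing: compound 30 min, challenge 1 h, detection 1 h; signal: TR-FRET cAMP assay; replicates: one well per compound, no replicates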
T cell HTS: modulators of CD8 T cell-vesicle binding, primary screen, mouse 2C CD8+ T cells, flow cytometry. response (vesicle binding), % at 7 µM. 0.068% of 330,000 active. AID 2052, 2009. 2C CD8+ T cell-vesicle binding; active compounds read low;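 active = response, share of CD8 T cells binding vesicles, and their 90th percentile fluorescence all below set limits, cut at about 80% in these data, passing the limit was not always enough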;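 note: values below 100% mean blocked vesicle binding to the CD8+ T cells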
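Material: murine 2C transgenic CD8+ T lymphocytes / Also added: QL9-peptide-loaded Drosophila micro-vesicles bearing Ld, ICAM-1 and B7-1 / Schedule: binding step 1.5 h, 37 °C, antibody labelling 20 min, ice / Signal: flow cytometry, PE anti-B7-1 (FL2) versus Alexa647 anti-CD8 (FL8), PFA-fixed / Evaluation: percent CD8+ FL2 mean versus row control / Benchmarks: naked versus QL9-loaded vesicles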
Exocytosis inh: LAMP-1 surface exposure blockers, TALL-104 cells – cell-based, flow cytometry, MLPCN library, primary screen | inhibition, % at 10 µM | AID 651702, 2012 | TALL-104 LAMP-1 surface exposure; cells stimulated with thapsigargin and PMA | 0.66% of 360,000 active;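 active = inhibition above about 55%, limit read from the data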
U2OS cAMP counter: nonselective cAMP signaling inhibitors, parental cells, counter-screen for MC4R biased antagonist project, cell-based, TR-FRET, U2OS, forskolin, triplicate; shares compounds with MC4R antag cAMP; LANCE TR-FRET; inhibition, % at 6.5 µM; 26% of 1,600 active; AID 602193, 2012;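 active = mean inhibition over triplicates above the low-control well mean plus 3 SD, set per campaign, cut at about 13% in these data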;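 note: signal is single emission at 671 nm which falls as cellular cAMP rises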
MC4R cAMP antag: MC4R cAMP antagonists, retest, confirmation, cell-based, TR-FRET. shares compounds with MC4R antag cAMP. inhibition, % at 6.5 µM. MC4R-expressing cells, MTII-stimulated cAMP. 27% of 1,600 active. AID 602195, 2012; in the data active = inhibition above about 29%
Each line names hits and unclear results; the compound was inactive in the other large screens (follow-up assays come after a bar, where shown). This is a sample that favours compounds with a hit; in the whole collection about 2.6% have one here.

CCN(CC)CCCNC(=O)CCC(=O)Nc1ccc2nc(N3CCC(C)CC3)cc(C)c2c1	MC4R antag cAMP 37 | U2OS cAMP counter inactive | MC4R cAMP antag inactive
O=C(NCC(c1cccs1)N1CCOCC1)c1ccc(Cl)c([N+](=O)[O-])c1 (stereo not drawn)	MC4R antag cAMP 41 | U2OS cAMP counter 16 | MC4R cAMP antag 47
CCCN1C/C(=C/c2ccc3c(c2)OCO3)C(=O)/C(=C/c2ccc3c(c2)OCO3)C1	none
Cc1cc(C)c(C)c(C(=O)c2ccccc2C(=O)O)c1C	none
COC(=O)CSc1nc(-c2ccccc2)nc2ccc(F)cc12	none
O=C(NC(=S)N(CCc1ccccc1)CCc1ccccc1)c1ccco1	none
S=c1[nH]ccc2ccccc12	MC4R antag cAMP 29 (no result: PGE2 EP2 inh, EP2 modulator, T cell HTS) | U2OS cAMP counter inactive | MC4R cAMP antag inactive
COc1cccc(-c2ccc3ncnc(NCc4cc(C)cs4)c3c2)c1	none (no result: PGE2 EP2 inh, EP2 modulator)
CCN(C(=O)Cn1cnc2c(nc3n2CCCCC3)c1=O)c1cccc(Cl)c1	none (no result: PGE2 EP2 inh, EP2 modulator)
CC(NC(=O)Nc1ccc(Br)cc1)C(C)(C)C (stereo not drawn)	none
CC1=C/C(=N\OS(=O)(=O)c2ccccc2)C(C)=CC1=O	PGE2 EP2 inh 133, MC4R antag cAMP 68, Exocytosis inh 99 | U2OS cAMP counter 39 | MC4R cAMP antag 76
O=C(c1c(F)c(F)c(F)c(F)c1F)N1CCc2ccccc21	MC4R antag cAMP 33 (no result: EP2 modulator) | U2OS cAMP counter 17 | MC4R cAMP antag inactive
Cc1ccc(Cl)cc1NC(=O)Nc1cccs1	MC4R antag cAMP 30 | U2OS cAMP counter inactive | MC4R cAMP antag inactive
COc1ccc(-c2csc3ncn(-c4ccccc4OC)c(=O)c23)cc1OC	none
CS(=O)(=O)c1ccc(Cl)c(NC(=O)COC(=O)CNC(=O)c2ccc(Br)o2)c1	MC4R antag cAMP 32 (no result: PGE2 EP2 inh) | U2OS cAMP counter inactive | MC4R cAMP antag inactive
O=C(CNC(=O)c1ccccc1)OCN1C(=O)c2ccccc2C1=O	MC4R antag cAMP 31 (no result: PGE2 EP2 inh, EP2 modulator, T cell HTS) | U2OS cAMP counter 14 | MC4R cAMP antag inactive
CC1CCCCC1NC(=O)/C(C#N)=C/c1ccccc1F (stereo not drawn)	MC4R antag cAMP 35 | U2OS cAMP counter inactive | MC4R cAMP antag inactive
Cc1ccc(C)c(S(=O)(=O)NCC(=O)OCC(=O)Nc2sccc2C(N)=O)c1	MC4R antag cAMP 49 (no result: PGE2 EP2 inh, EP2 modulator, T cell HTS) | U2OS cAMP counter 13 | MC4R cAMP antag 33
O=C1/C(=C\c2ccco2)SC(=S)N1c1ccccc1	none
Cc1c(N=C2SCC(=O)N2/N=C\c2ccc(Br)cc2)c(=O)n(-c2ccccc2)n1C	MC4R antag cAMP 31 | U2OS cAMP counter inactive | MC4R cAMP antag inactive
Fc1ccccc1/C=N/Nc1nc(N2CCCCC2)nc(N2CCCCC2)n1	none
CC(C)CNC(=O)c1cccc(NC(=O)c2ccc(Cl)c([N+](=O)[O-])c2)c1	MC4R antag cAMP 32 | U2OS cAMP counter inactive | MC4R cAMP antag inactive
COc1ccccc1C(=O)NC(CCSC)C(=O)OCC(=O)N1CCCC1=O (stereo not drawn)	MC4R antag cAMP 29 (no result: PGE2 EP2 inh, EP2 modulator) | U2OS cAMP counter 17 | MC4R cAMP antag 42
CS(=O)(=O)c1nc([N+](=O)[O-])nn1CCCc1ccccc1	MC4R antag cAMP 34 (no result: PGE2 EP2 inh, EP2 modulator) | U2OS cAMP counter inactive | MC4R cAMP antag inactive
O=C(COc1ccc(Cl)cc1Cl)NNC(=S)Nc1ccc(F)cc1	none
O=C1c2cccnc2-c2ncccc21	none
S=c1[nH]nc(-c2ccco2)n1Cc1ccccc1	none
O=C(CSc1nccc(=O)[nH]1)NN(c1ccccc1)c1ccccc1	MC4R antag cAMP 29 | U2OS cAMP counter inactive | MC4R cAMP antag inactive
CCOC(=O)C1=C(O)/C(=C/c2ccc(OCC(=O)O)c(OCC)c2)SC1=Nc1ccc(C)cc1	MC4R antag cAMP 29 | U2OS cAMP counter inactive | MC4R cAMP antag inactive
CC(C)c1cc(C(=O)N2CCCC(N3CCN(c4ccccc4F)CC3)C2)nc(N)n1 (stereo not drawn)	none (no result: PGE2 EP2 inh, EP2 modulator)
CC(C)(O)C#Cc1ccc(C(=O)N2CCN(c3ccc(F)cc3)CC2)cc1	none
Cc1ccc(S(=O)(=O)N2CCC[C@H]2C(=O)OCC(=O)N2CCc3ccccc32)cc1	MC4R antag cAMP 31 (no result: PGE2 EP2 inh, EP2 modulator) | U2OS cAMP counter inactive | MC4R cAMP antag inactive
O=C(CCN1CCCC1Cc1ccccc1)c1ccc2c(c1)OCCO2 (stereo not drawn)	MC4R antag cAMP 36, Exocytosis inh 100 (no result: PGE2 EP2 inh) | U2OS cAMP counter 16 | MC4R cAMP antag 35
Cc1cccc(N(C)S(=O)(=O)c2ccc(-c3cnc(C4CC4)o3)cc2)c1	none (no result: PGE2 EP2 inh, EP2 modulator)
Cc1ccnc2nc(C(=O)OCC(=O)N3CCc4ccccc43)nn12	MC4R antag cAMP 34 | U2OS cAMP counter inactive | MC4R cAMP antag inactive
Cc1cc(C(=O)COc2cc(F)ccc2[N+](=O)[O-])c(C)n1C1CC1	MC4R antag cAMP 28.9 | U2OS cAMP counter 18.9 | MC4R cAMP antag 47.6
CSc1ccc(/C=C(\C#N)C(=O)NC2CCCCC2C)cc1 (stereo not drawn)	none
CCSc1nnc(-c2ccccc2SC)o1	MC4R antag cAMP 30 | U2OS cAMP counter inactive | MC4R cAMP antag inactive
CCOc1ccc2nc(NC(=O)CSc3nc(-c4ccccc4)c(C#N)c(=O)[nH]3)sc2c1	MC4R antag cAMP 31 (no result: T cell HTS) | U2OS cAMP counter inactive | MC4R cAMP antag inactive
CCc1cc2ccc(OC)cc2nc1SCC(=O)NNC(=O)c1ccco1	none
O=C(NCCc1ccccc1)c1ccc(NC(=O)c2cccnc2)cc1	none (no result: PGE2 EP2 inh, EP2 modulator)
Cc1ccc(F)c(NC(=O)c2cncn2-c2ccccc2)c1	MC4R antag cAMP 30.1 (no result: PGE2 EP2 inh, EP2 modulator) | U2OS cAMP counter inactive | MC4R cAMP antag inactive
Cn1c(=O)c2c(nc(Sc3n[nH]c(N)n3)n2Cc2ccccc2Cl)n(C)c1=O	MC4R antag cAMP 29 | U2OS cAMP counter inactive | MC4R cAMP antag inactive
